Results on five molecules are retold here after ChEMBL document CHEMBL4725492, “Dioxane-Linked Amide Derivatives as Novel Bacterial Topoisomerase Inhibitors against Gram-Positive Staphylococcus aureus” (ACS Med Chem Lett, 2020).

SMILES strings stand for the structures. Values after ≈ are worked out from the molar mass of the structure shown. Active and inactive are the calls of the source. No cut-off for these calls is given here. A value given as a limit tells only on which side of the number the result lay.

What is called IC50 is the concentration needed to halve the response being measured. A word on the MIC: it is the lowest concentration that inhibits growth of the organism. Higher therefore signals a less susceptible organism.

Test system in one data set: not listed separately
Put plainly: Growth inhibition of human K/VP.5 cells incubated for 48 hrs by sulforhodamine B assay. It counts as functional.
Details: not given
For orientation: Sulforhodamine B stains cellular protein and so reports cell mass.
Turning to `COc1ccc2nccc(CC[C@H]3OC[C@H](NC(=O)c4cccc(Cl)c4)CO3)c2c1`, the INH is 50 µM.

Take `COc1ccc2nccc(CC[C@H]3OC[C@H](NC(=O)c4ccc(OC(F)(F)F)cc4)CO3)c2c1`: the INH was determined as 9 µM.

Turning to `COc1ccc2nccc(CC[C@H]3OC[C@H](NC(=O)c4ccc(Cl)cc4)CO3)c2c1`, the INH worked out at 11 µM.

In turn, `COc1ccc2nccc(CC[C@H]3OC[C@H](NC(=O)c4ccc(C(C)(C)C)cc4)CO3)c2c1` displayed an INH of 8.8 µM.

Take `COc1ccc2nccc(CC[C@H]3OC[C@H](NC(=O)c4ccc(C)cc4)CO3)c2c1`: the INH was determined as 17 µM.

The target in another data set is DNA gyrase (Staphylococcus aureus, UniProt P0A0K8+P20831). Put plainly: Inhibition of Staphylococcus aureus DNA gyrase using relaxed pBR322 as substrate by gel electrophoresis. It counts as protein-complex assay.
Details: not given
Molecule `COc1ccc2nccc(CC[C@H]3OC[C@H](NC(=O)c4cccc(Cl)c4)CO3)c2c1` yielded an IC50 of 320 nM.

In turn, `COc1ccc2nccc(CC[C@H]3OC[C@H](NC(=O)c4ccc(OC(F)(F)F)cc4)CO3)c2c1` showed a half-inhibitory concentration (IC50) of 1400 nM.

Molecule `COc1ccc2nccc(CC[C@H]3OC[C@H](NC(=O)c4ccc(Cl)cc4)CO3)c2c1` displayed a concentration for half-maximal inhibition (IC50) of 610 nM.

As for `COc1ccc2nccc(CC[C@H]3OC[C@H](NC(=O)c4ccc(C(C)(C)C)cc4)CO3)c2c1`, the 50% inhibitory concentration (IC50) came to 1300 nM.

In the case of `COc1ccc2nccc(CC[C@H]3OC[C@H](NC(=O)c4ccc(C)cc4)CO3)c2c1`, the IC50 turned out to be 410 nM.

The test system of another data set is K562. Put plainly: Growth inhibition of human K562 cells incubated for 48 hrs by sulforhodamine B assay. Type of data set: functional.
Details: not given
`COc1ccc2nccc(CC[C@H]3OC[C@H](NC(=O)c4cccc(Cl)c4)CO3)c2c1` displayed an INH of less than 200 µM.

In turn, `COc1ccc2nccc(CC[C@H]3OC[C@H](NC(=O)c4ccc(OC(F)(F)F)cc4)CO3)c2c1` had an INH of 11 µM.

Turning to `COc1ccc2nccc(CC[C@H]3OC[C@H](NC(=O)c4ccc(Cl)cc4)CO3)c2c1`, the INH stood at 10 µM.

Consider `COc1ccc2nccc(CC[C@H]3OC[C@H](NC(=O)c4ccc(C(C)(C)C)cc4)CO3)c2c1`, for which the INH was determined as 8.4 µM.

On to `COc1ccc2nccc(CC[C@H]3OC[C@H](NC(=O)c4ccc(C)cc4)CO3)c2c1`, for which the INH came to 18 µM.

The target in another data set is Topoisomerase IV (Staphylococcus aureus, UniProt P0C1S7+P0C1U9). Put plainly: (§1) Inhibition of Staphylococcus aureus topoisomerase-4 assessed as reduction in decatenation of kinetoplast DNA agarose gel electrophoresis method.
Details: not given
Type of data set: protein-complex assay.
On to `COc1ccc2nccc(CC[C@H]3OC[C@H](NC(=O)c4ccc(C(C)(C)C)cc4)CO3)c2c1`, for which the IC50 is greater than 200000 nM.

In another data set the target is Topoisomerase IV (Staphylococcus aureus, UniProt P0C1U9+P0C1S7). Described as §1.
Details: not given
It counts as protein-complex assay.
With `COc1ccc2nccc(CC[C@H]3OC[C@H](NC(=O)c4cccc(Cl)c4)CO3)c2c1`, the 50% inhibitory concentration (IC50) entry was “Not Active”.

On to `COc1ccc2nccc(CC[C@H]3OC[C@H](NC(=O)c4ccc(OC(F)(F)F)cc4)CO3)c2c1`, for which the 50% inhibitory concentration (IC50) entry is given as “Not Active”.

As to `COc1ccc2nccc(CC[C@H]3OC[C@H](NC(=O)c4ccc(Cl)cc4)CO3)c2c1`, the half-inhibitory concentration (IC50) result is recorded as “Not Active”.

For `COc1ccc2nccc(CC[C@H]3OC[C@H](NC(=O)c4ccc(C)cc4)CO3)c2c1`, the concentration for half-maximal inhibition (IC50) entry is “Not Active”.

Another data set deals with DNA topoisomerase 2-alpha (Homo sapiens, UniProt P11388). The data set can be described thus: Inhibition of human topoisomerase 2alpha.
Details: not given
The essentials: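 Human topoisomerase IIα decatenation activity was tested at a single concentration of 100 μM and reported as percent inhibition.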
Regarding `COc1ccc2nccc(CC[C@H]3OC[C@H](NC(=O)c4ccc(OC(F)(F)F)cc4)CO3)c2c1`, the “inhibition (INH)” value was “Not Active”.

Regarding `COc1ccc2nccc(CC[C@H]3OC[C@H](NC(=O)c4ccc(Cl)cc4)CO3)c2c1`, the “inhibition (INH)” value is on record as “Not Active”.

For the molecule `COc1ccc2nccc(CC[C@H]3OC[C@H](NC(=O)c4ccc(C(C)(C)C)cc4)CO3)c2c1`, the “inhibition (INH)” value is given as “Not Active”.

Take `COc1ccc2nccc(CC[C@H]3OC[C@H](NC(=O)c4ccc(C)cc4)CO3)c2c1`: the “inhibition (INH)” value is “Not Active”.

The test system of the next data set is Staphylococcus aureus. The data set can be described thus: Antibacterial activity against Staphylococcus aureus ATCC 29213 by CLSI based agar dilution method.
Details: not given
It counts as functional. (In agar dilution the substance is mixed into plates at graded concentrations.)
In the case of `COc1ccc2nccc(CC[C@H]3OC[C@H](NC(=O)c4cccc(Cl)c4)CO3)c2c1`, the minimal inhibitory concentration (MIC) was 2 µg/mL (≈ 4.68 µM).

For the molecule `COc1ccc2nccc(CC[C@H]3OC[C@H](NC(=O)c4ccc(OC(F)(F)F)cc4)CO3)c2c1`, the MIC was 0.5 µg/mL (≈ 1.05 µM).

As to `COc1ccc2nccc(CC[C@H]3OC[C@H](NC(=O)c4ccc(Cl)cc4)CO3)c2c1`, the lowest concentration to inhibit growth (MIC) was 1 µg/mL (≈ 2.34 µM).

Regarding `COc1ccc2nccc(CC[C@H]3OC[C@H](NC(=O)c4ccc(C(C)(C)C)cc4)CO3)c2c1`, the MIC is 0.25 µg/mL (≈ 0.557 µM).

Take `COc1ccc2nccc(CC[C@H]3OC[C@H](NC(=O)c4ccc(C)cc4)CO3)c2c1`: it took 1 µg/mL (≈ 2.46 µM) to inhibit growth (MIC).

In a further data set the target is T1, DNA gyrase (Staphylococcus aureus) (UniProt P0A0K8+P20831). Put plainly: Inhibition of Staphylococcus aureus DNA gyrase assessed as double-strand break at 20 uM using relaxed pBR322 as substrate by ethidium bromide-based gel electrophoresis. It counts as protein-complex assay.
Details: not given
The essentials: (§2)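 S. aureus gyrase-mediated DNA cleavage: compound was incubated with enzyme and DNA, and products were resolved on an ethidium-stained gel into negatively supercoiled, nicked (single-strand break) and linear (double-strand break) forms. Lane fluorescence was corrected for differential band emission. Percent of each form was calculated, and enzyme-only cleavage was subtracted. Concentrations spanned 0.1 nM–200 μM, with a 20 μM single-point screen. Results are mean ± SD or range.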
As for `COc1ccc2nccc(CC[C@H]3OC[C@H](NC(=O)c4cccc(Cl)c4)CO3)c2c1`, the inhibition entry is “inactive”.

For the molecule `COc1ccc2nccc(CC[C@H]3OC[C@H](NC(=O)c4ccc(OC(F)(F)F)cc4)CO3)c2c1`, the inhibition entry is “inactive”.

In the case of `COc1ccc2nccc(CC[C@H]3OC[C@H](NC(=O)c4ccc(Cl)cc4)CO3)c2c1`, the inhibition result is “inactive”.

As to `COc1ccc2nccc(CC[C@H]3OC[C@H](NC(=O)c4ccc(C(C)(C)C)cc4)CO3)c2c1`, the inhibition result is “inactive”.

For `COc1ccc2nccc(CC[C@H]3OC[C@H](NC(=O)c4ccc(C)cc4)CO3)c2c1`, the inhibition entry was “inactive”.

The test system of the next data set is Staphylococcus aureus. The data set can be described thus: Antibacterial activity against Staphylococcus aureus D83N by CLSI based agar dilution method. Type of data set: functional.
Details: not given
`COc1ccc2nccc(CC[C@H]3OC[C@H](NC(=O)c4cccc(Cl)c4)CO3)c2c1` gave a minimum inhibitory concentration (MIC) greater than 32 µg/mL.

On to `COc1ccc2nccc(CC[C@H]3OC[C@H](NC(=O)c4ccc(OC(F)(F)F)cc4)CO3)c2c1`, for which the minimum inhibitory concentration (MIC) is greater than 32 µg/mL.

`COc1ccc2nccc(CC[C@H]3OC[C@H](NC(=O)c4ccc(Cl)cc4)CO3)c2c1` yielded a minimum inhibitory concentration (MIC) greater than 32 µg/mL.

`COc1ccc2nccc(CC[C@H]3OC[C@H](NC(=O)c4ccc(C(C)(C)C)cc4)CO3)c2c1` had a minimal inhibitory concentration (MIC) of 2 µg/mL (≈ 4.46 µM).

Consider `COc1ccc2nccc(CC[C@H]3OC[C@H](NC(=O)c4ccc(C)cc4)CO3)c2c1`, for which the MIC was greater than 32 µg/mL.

A further data set relates to Staphylococcus aureus. Put plainly: Antibacterial activity against Staphylococcus aureus USA300 by CLSI based agar dilution method. It counts as functional.
Details: not given
Take `COc1ccc2nccc(CC[C@H]3OC[C@H](NC(=O)c4cccc(Cl)c4)CO3)c2c1`: the MIC was 1 µg/mL (≈ 2.34 µM).

Regarding `COc1ccc2nccc(CC[C@H]3OC[C@H](NC(=O)c4ccc(OC(F)(F)F)cc4)CO3)c2c1`, the minimum inhibitory concentration (MIC) came out at 1 µg/mL (≈ 2.1 µM).

For the molecule `COc1ccc2nccc(CC[C@H]3OC[C@H](NC(=O)c4ccc(Cl)cc4)CO3)c2c1`, inhibition of growth (MIC) required 1 µg/mL (≈ 2.34 µM).

As for `COc1ccc2nccc(CC[C@H]3OC[C@H](NC(=O)c4ccc(C(C)(C)C)cc4)CO3)c2c1`, the minimal inhibitory concentration (MIC) was found to be 1 µg/mL (≈ 2.23 µM).

Regarding `COc1ccc2nccc(CC[C@H]3OC[C@H](NC(=O)c4ccc(C)cc4)CO3)c2c1`, 1 µg/mL (≈ 2.46 µM) was the least that counted as inhibitory (MIC).

In the next data set the target is Voltage-gated inwardly rectifying potassium channel KCNH2 (Homo sapiens, UniProt Q12809). Put plainly: Inhibition of human ERG. The conditions noted are these: human.
`COc1ccc2nccc(CC[C@H]3OC[C@H](NC(=O)c4cccc(Cl)c4)CO3)c2c1` registered an INH greater than 3 µM.

`COc1ccc2nccc(CC[C@H]3OC[C@H](NC(=O)c4ccc(OC(F)(F)F)cc4)CO3)c2c1` returned an INH greater than 10 µM.

`COc1ccc2nccc(CC[C@H]3OC[C@H](NC(=O)c4ccc(Cl)cc4)CO3)c2c1` gave an INH of 11 µM.

With `COc1ccc2nccc(CC[C@H]3OC[C@H](NC(=O)c4ccc(C(C)(C)C)cc4)CO3)c2c1`, the INH is 5.2 µM.

`COc1ccc2nccc(CC[C@H]3OC[C@H](NC(=O)c4ccc(C)cc4)CO3)c2c1` had an INH greater than 30 µM.

Another data set relates to Staphylococcus aureus. The data set can be described thus: Antibacterial activity against Staphylococcus aureus 3527 by CLSI based agar dilution method. It counts as functional.
Details: not given
Take `COc1ccc2nccc(CC[C@H]3OC[C@H](NC(=O)c4cccc(Cl)c4)CO3)c2c1`: the MIC was found to be 1 µg/mL (≈ 2.34 µM).

Consider `COc1ccc2nccc(CC[C@H]3OC[C@H](NC(=O)c4ccc(OC(F)(F)F)cc4)CO3)c2c1`, for which the MIC was 2 µg/mL (≈ 4.2 µM).

`COc1ccc2nccc(CC[C@H]3OC[C@H](NC(=O)c4ccc(Cl)cc4)CO3)c2c1` showed an MIC of 2 µg/mL (≈ 4.68 µM).

On to `COc1ccc2nccc(CC[C@H]3OC[C@H](NC(=O)c4ccc(C(C)(C)C)cc4)CO3)c2c1`, for which the minimal inhibitory concentration (MIC) stood at 1 µg/mL (≈ 2.23 µM).

In the case of `COc1ccc2nccc(CC[C@H]3OC[C@H](NC(=O)c4ccc(C)cc4)CO3)c2c1`, the MIC was 2 µg/mL (≈ 4.92 µM).

The next data set deals with T1, DNA gyrase (Staphylococcus aureus). The data set can be described thus: Inhibition of Staphylococcus aureus DNA gyrase assessed as single-strand break at 20 uM using relaxed pBR322 as substrate by ethidium bromide-based gel electrophoresis. Type of data set: protein-complex assay.
Details: not given
The essentials: as §2
As for `COc1ccc2nccc(CC[C@H]3OC[C@H](NC(=O)c4cccc(Cl)c4)CO3)c2c1`, the inhibition result is “Active”.

On to `COc1ccc2nccc(CC[C@H]3OC[C@H](NC(=O)c4ccc(OC(F)(F)F)cc4)CO3)c2c1`, for which the inhibition entry was “Active”.

For `COc1ccc2nccc(CC[C@H]3OC[C@H](NC(=O)c4ccc(Cl)cc4)CO3)c2c1`, the inhibition result is “Active”.

Take `COc1ccc2nccc(CC[C@H]3OC[C@H](NC(=O)c4ccc(C(C)(C)C)cc4)CO3)c2c1`: the inhibition entry was “Active”.

Take `COc1ccc2nccc(CC[C@H]3OC[C@H](NC(=O)c4ccc(C)cc4)CO3)c2c1`: the inhibition result was “Active”.
